Test results: ChEMBL document CHEMBL1154787, “Enaminonitrile in heterocyclic synthesis: synthesis and antimicrobial evaluation of some new pyrazole, isoxazole and pyrimidine derivatives incorporating a benzothiazole moiety” (2009)
≈ marks a conversion by molar mass, not a printed value.

Key:
Assay type in all cases: functional
Bacillus subtilis [1] = assay: Antibacterial activity against Bacillus subtilis assessed as zone of inhibition diameter at 1 mg/mL after 24 hrs […]; details: read-out: DIZ
Outline: (§1)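 Agar diffusion: 5 mm sterile filter-paper disks loaded with test compound in DMF (1 mg/mL) placed on agar seeded with the bacterium, in triplicate; DMF alone as control; incubated 37 °C for 24 h; mean inhibition-zone diameter recorded in mm.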

Bacillus thuringiensis [2] = assay: Antibacterial activity against Bacillus thuringiensis assessed as zone of inhibition diameter at 1 mg/mL after 24 hrs […]; details: read-out: DIZ; outline: as §1
Escherichia coli [3] = assay: Antibacterial activity against Escherichia coli assessed as zone of inhibition diameter at 1 mg/mL after 24 hrs […]; details: read-out: DIZ; outline: as §1
Pseudomonas aeruginosa [4] = assay: Antibacterial activity against Pseudomonas aeruginosa assessed as zone of inhibition diameter at 1 mg/mL after 24 hrs […]; details: read-out: DIZ; outline: as §1
Fusarium oxysporum [5] = assay: Antifungal activity against Fusarium oxysporum assessed as zone of inhibition diameter at 1 mg/mL after 48 hrs […]; details: read-out: DIZ
Outline: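 Agar diffusion: 5 mm sterile filter-paper disks loaded with test compound in DMF (1 mg/mL) placed on agar seeded with the fungus, in triplicate; DMF alone as control; incubated at 37 °C for fungal plates; mean inhibition-zone diameter recorded in mm.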

Bacillus subtilis [6] = assay: Antibacterial activity against Bacillus subtilis after 24-48 hrs by microdilution susceptibility test
Outline: (§2)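 MIC by twofold serial dilution in wells, tested only for compounds giving inhibition zones >10 mm; microbial suspensions at 10⁶ CFU/mL inoculated into wells, incubated at 36 °C for 24–48 h, then MIC read.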

Bacillus thuringiensis [7] = assay: Antibacterial activity against Bacillus thuringiensis after 24-48 hrs by microdilution susceptibility test; outline: as §2
Escherichia coli [8] = assay: Antibacterial activity against Escherichia coli after 24-48 hrs by microdilution susceptibility test; outline: as §2
Pseudomonas aeruginosa [9] = assay: Antibacterial activity against Pseudomonas aeruginosa after 24-48 hrs by microdilution susceptibility test; outline: as §2
Botrytis fabae = assay: Antifungal activity against Botrytis fabae after 24-48 hrs by microdilution susceptibility test; outline: as §2
Fusarium oxysporum [10] = assay: Antifungal activity against Fusarium oxysporum after 24-48 hrs by microdilution susceptibility test; outline: as §2

| Structure (SMILES) | zone of inhibition at 1000 µg/mL (Bacillus subtilis [1]) [mm] | zone of inhibition at 1000 µg/mL (Bacillus thuringiensis [2]) [mm] | zone of inhibition at 1000 µg/mL (Escherichia coli [3]) [mm] | zone of inhibition at 1000 µg/mL (Pseudomonas aeruginosa [4]) [mm] | zone of inhibition at 1000 µg/mL (Fusarium oxysporum [5]) [mm] | MIC (Bacillus subtilis [6]) [µg/mL] | MIC (Bacillus thuringiensis [7]) [µg/mL] | MIC (Escherichia coli [8]) [µg/mL] | MIC (Pseudomonas aeruginosa [9]) [µg/mL] | MIC (Botrytis fabae) [µg/mL] | MIC (Fusarium oxysporum [10]) [µg/mL] |
| --- | --- | --- | --- | --- | --- | --- | --- | --- | --- | --- | --- |
| N=c1c(C(=O)Nc2nc3ccccc3s2)cnc2ccccn12 | 37 | 31 | 31 | 19 | 25 | 6.25 (≈ 19.4 µM) | 12.5 (≈ 38.9 µM) | 12.5 (≈ 38.9 µM) | 50 (≈ 156 µM) | 6.25 (≈ 19.4 µM) | 25 (≈ 77.8 µM) |
| Nc1oncc1C(=O)Nc1nc2ccccc2s1 | 19 | 25 | 19 | 19 | 25 | 50 (≈ 192 µM) | 25 (≈ 96.1 µM) | 50 (≈ 192 µM) | 50 (≈ 192 µM) | 6.25 (≈ 24 µM) | 25 (≈ 96.1 µM) |
| N#Cc1cncn(-c2nc3ccccc3s2)c1=O | 31 | 19 | 19 | 19 | 19 | 12.5 (≈ 49.2 µM) | 50 (≈ 197 µM) | 50 (≈ 197 µM) | 50 (≈ 197 µM) | 12.5 (≈ 49.2 µM) | 50 (≈ 197 µM) |
| N#C/C(=C\NNc1ccccc1)C(=O)Nc1nc2ccccc2s1 | 13 | 19 | 31 | 25 | 31 | 100 (≈ 298 µM) | 50 (≈ 149 µM) | 12.5 (≈ 37.3 µM) | 25 (≈ 74.5 µM) | 6.25 (≈ 18.6 µM) | 12.5 (≈ 37.3 µM) |
| O=C(N[C@H](CO)[C@H](O)c1ccc([N+](=O)[O-])cc1)C(Cl)Cl [CHLORAMPHENICOL] | 37 | 37 | 37 | 37 |  | 6.25 (≈ 19.3 µM) | 6.25 (≈ 19.3 µM) | 6.25 (≈ 19.3 µM) | 6.25 (≈ 19.3 µM) |  |  |
| Nc1c(C(=O)Nc2nc3ccccc3s2)cnn1-c1ccccc1 | 31 | 19 | 19 | 19 | 19 | 12.5 (≈ 37.3 µM) | 50 (≈ 149 µM) | 50 (≈ 149 µM) | 50 (≈ 149 µM) | 12.5 (≈ 37.3 µM) | 50 (≈ 149 µM) |
| N#C/C(=C/N)C(=O)Nc1nc2ccccc2s1 | 13 | 19 | 25 | 13 | 31 | 100 (≈ 409 µM) | 50 (≈ 205 µM) | 25 (≈ 102 µM) | 100 (≈ 409 µM) | 6.25 (≈ 25.6 µM) | 12.5 (≈ 51.2 µM) |
| Nc1ncc(C(=O)Nc2nc3ccccc3s2)c(N)n1 | 31 | 25 | 25 | 19 | 37 | 12.5 (≈ 43.7 µM) | 25 (≈ 87.3 µM) | 25 (≈ 87.3 µM) | 50 (≈ 175 µM) | 3.12 (≈ 10.9 µM) | 6.25 (≈ 21.8 µM) |
| OC(Cn1cncn1)(Cn1cncn1)c1ccc(F)cc1F [FLUCONAZOLE] |  |  |  |  | 43 |  |  |  |  | 3.12 (≈ 10.2 µM) | 3.12 (≈ 10.2 µM) |
| N#C/C(=C\NN)C(=O)Nc1nc2ccccc2s1 | 13 | 19 | 25 | 25 | 19 | 100 (≈ 386 µM) | 50 (≈ 193 µM) | 25 (≈ 96.4 µM) | 25 (≈ 96.4 µM) | 6.25 (≈ 24.1 µM) | 50 (≈ 193 µM) |
| CN(C)/C=C(\C#N)C(=O)Nc1nc2ccccc2s1 | 13 | 25 | 13 | 19 | 25 | 100 (≈ 367 µM) | 25 (≈ 91.8 µM) | 100 (≈ 367 µM) | 50 (≈ 184 µM) | 25 (≈ 91.8 µM) | 25 (≈ 91.8 µM) |
| NC1=Nc2ccccc2NC=C1C(=O)Nc1nc2ccccc2s1 | 37 | 31 | 25 | 37 | 25 | 6.25 (≈ 18.6 µM) | 12.5 (≈ 37.3 µM) | 25 (≈ 74.5 µM) | 6.25 (≈ 18.6 µM) | 12.5 (≈ 37.3 µM) | 25 (≈ 74.5 µM) |
| Nc1[nH]ncc1C(=O)Nc1nc2ccccc2s1 | 31 | 19 | 31 | 31 | 37 | 12.5 (≈ 48.2 µM) | 50 (≈ 193 µM) | 12.5 (≈ 48.2 µM) | 12.5 (≈ 48.2 µM) | 3.12 (≈ 12.1 µM) | 6.25 (≈ 24.1 µM) |
| CN[C@@H]1[C@H](O[C@H]2[C@H](O[C@H]3[C@H](O)[C@@H](O)[C@H](N=C(N)N)[C@@H](O)[C@@H]3N=C(N)N)O[C@@H](C)[C@]2(O)C=O)O[C@@H](CO)[C@H](O)[C@H]1O [STREPTOMYCIN] | 43 | 37 | 37 | 37 |  | 3.12 (≈ 5.37 µM) | 6.25 (≈ 10.7 µM) | 6.25 (≈ 10.7 µM) | 6.25 (≈ 10.7 µM) |  |  |
| N=c1c(C(=O)Nc2nc3ccccc3s2)cnc2sccn12 | 31 | 25 | 25 | 37 | 25 | 12.5 (≈ 38.2 µM) | 25 (≈ 76.4 µM) | 25 (≈ 76.4 µM) | 6.25 (≈ 19.1 µM) | 12.5 (≈ 38.2 µM) | 25 (≈ 76.4 µM) |
| Nc1c(C(=O)Nc2nc3ccccc3s2)cnc2nnnn12 | 43 | 31 | 19 | 19 | 37 | 3.12 (≈ 10 µM) | 12.5 (≈ 40 µM) | 50 (≈ 160 µM) | 50 (≈ 160 µM) | 3.12 (≈ 10 µM) | 6.25 (≈ 20 µM) |
